From ChEMBL document CHEMBL5696442, “Discovery of type II inhibitors of TGFβ-activated kinase 1 (TAK1) and mitogen-activated protein kinase kinase kinase kinase 2 (MAP4K2)” (J Med Chem, 2015)

Legend:
Type in all cases: cell-based
[1] = biological target: T1, Aurora kinase C (Homo sapiens) (UniProt Q9UQB9); assay: Inhibition of AurC ATP Loop labeling site in human A-375 cells at 5 uM by KiNativ Profiling analysis relative to control
T1 sequence (whole entry): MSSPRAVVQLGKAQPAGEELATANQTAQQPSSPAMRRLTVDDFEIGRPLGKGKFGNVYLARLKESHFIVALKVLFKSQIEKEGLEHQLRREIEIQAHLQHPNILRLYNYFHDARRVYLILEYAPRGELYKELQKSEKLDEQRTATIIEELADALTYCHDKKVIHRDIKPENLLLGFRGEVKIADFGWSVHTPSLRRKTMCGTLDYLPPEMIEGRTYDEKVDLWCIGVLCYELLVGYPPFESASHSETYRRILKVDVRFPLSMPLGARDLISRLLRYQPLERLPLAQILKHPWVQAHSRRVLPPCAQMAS
Summary of the method: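 Live A375 melanoma cells were treated with compound at 5 or 0.5 μM, then lysed. The lysates were labeled with a lysine-reactive ATP or ADP-biotin probe. Kinase protection from probe labeling was measured by KiNativ.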

[2] = biological target: Cyclin-dependent kinase 9 (Homo sapiens) (UniProt P50750); assay: Inhibition of CDK9 Lys2 labeling site in human A-375 cells at 5 uM by KiNativ Profiling analysis relative to control
Summary of the method: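 Live A375 melanoma cells were treated with compound at 5 or 0.5 μM. The cells were then lysed, and the lysates were labeled with a lysine-reactive ATP or ADP-biotin acyl probe (KiNativ). Inhibition is the compound's protection of each kinase labeling-site peptide from probe labeling, relative to untreated control.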

[3] = biological target: Epidermal growth factor receptor (Homo sapiens) (UniProt P00533); assay: Inhibition of EGFR ACT labeling site harbouring LLGAEEKEYHAEGGKVPIK in human A-375 cells at 5 uM by KiNativ Profiling analysis relative to control
Summary of the method: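 Live A375 melanoma cells were treated with compound at 0.5 or 5 μM, then lysed. Lysates were labeled with a lysine-reactive ATP or ADP-biotin probe. The read-out was protection of each kinase probe-labeling site from labeling, relative to control.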

[4] = biological target: Serine/threonine-protein kinase 26 (Homo sapiens) (UniProt Q9P289); assay: Inhibition of MST4 Lys1 labeling site in human A-375 cells at 0.5 uM by KiNativ Profiling analysis relative to control
[5] = biological target: T2, Serine/threonine-protein kinase TAO3 (Homo sapiens) (UniProt Q9H2K8); assay: Inhibition of TAO3 Lys2 labeling site in human A-375 cells at 0.5 uM by KiNativ Profiling analysis relative to control
T2 sequence (whole entry): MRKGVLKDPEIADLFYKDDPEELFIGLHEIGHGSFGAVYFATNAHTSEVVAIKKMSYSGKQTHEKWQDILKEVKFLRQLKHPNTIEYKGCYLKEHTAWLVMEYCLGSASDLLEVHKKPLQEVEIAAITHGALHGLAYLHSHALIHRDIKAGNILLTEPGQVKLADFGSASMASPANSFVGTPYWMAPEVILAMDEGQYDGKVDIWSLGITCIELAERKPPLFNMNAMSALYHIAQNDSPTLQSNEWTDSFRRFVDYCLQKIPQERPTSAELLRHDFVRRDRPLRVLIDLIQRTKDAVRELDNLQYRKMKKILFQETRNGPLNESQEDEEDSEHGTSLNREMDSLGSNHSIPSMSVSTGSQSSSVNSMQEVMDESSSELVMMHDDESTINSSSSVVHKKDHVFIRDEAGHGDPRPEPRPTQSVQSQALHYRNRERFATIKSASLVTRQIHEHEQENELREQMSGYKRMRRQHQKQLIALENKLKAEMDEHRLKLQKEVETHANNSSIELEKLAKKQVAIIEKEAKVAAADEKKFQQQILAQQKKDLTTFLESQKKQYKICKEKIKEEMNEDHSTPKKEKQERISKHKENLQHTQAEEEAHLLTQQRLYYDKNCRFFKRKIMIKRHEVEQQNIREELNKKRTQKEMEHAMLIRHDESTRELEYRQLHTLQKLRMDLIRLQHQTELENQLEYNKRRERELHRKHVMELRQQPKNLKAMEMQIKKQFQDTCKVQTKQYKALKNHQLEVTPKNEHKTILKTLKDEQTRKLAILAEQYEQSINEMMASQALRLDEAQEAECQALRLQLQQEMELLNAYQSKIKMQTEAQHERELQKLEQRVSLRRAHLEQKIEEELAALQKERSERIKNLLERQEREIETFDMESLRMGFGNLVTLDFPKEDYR

[6] = biological target: Dual specificity mitogen-activated protein kinase kinase 1 (Homo sapiens) (UniProt Q02750); assay: Inhibition of MAP2K1 Lys2 labeling site harbouring IMHRDVKPSNILVNSR in human A-375 cells at 0.05 uM by KiNativ Profiling analysis relative to control
[7] = biological target: T3, Dual specificity mitogen-activated protein kinase kinase 5 (Homo sapiens) (UniProt Q13163); assay: Inhibition of MAP2K5 Lys2 labeling site in human A-375 cells at 0.05 uM by KiNativ Profiling analysis relative to control
T3 sequence (whole entry): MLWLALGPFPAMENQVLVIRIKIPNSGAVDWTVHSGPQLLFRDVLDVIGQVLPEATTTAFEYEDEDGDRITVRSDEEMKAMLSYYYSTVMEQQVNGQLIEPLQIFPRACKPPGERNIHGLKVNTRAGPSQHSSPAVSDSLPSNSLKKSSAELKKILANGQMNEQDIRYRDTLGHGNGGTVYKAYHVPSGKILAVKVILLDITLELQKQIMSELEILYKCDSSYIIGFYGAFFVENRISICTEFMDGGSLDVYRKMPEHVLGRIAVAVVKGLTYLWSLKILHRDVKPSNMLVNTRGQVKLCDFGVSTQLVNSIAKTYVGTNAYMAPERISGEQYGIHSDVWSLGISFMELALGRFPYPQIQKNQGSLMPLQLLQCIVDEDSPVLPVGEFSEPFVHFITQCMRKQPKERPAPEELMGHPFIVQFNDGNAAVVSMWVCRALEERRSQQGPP

[8] = biological target: Phosphatidylinositol 3-kinase catalytic subunit type 3 (Homo sapiens) (UniProt Q8NEB9); assay: Inhibition of PIK3C3 ATP labeling site in human A-375 cells at 0.05 uM by KiNativ Profiling analysis relative to control
Chain of Phosphatidylinositol 3-kinase catalytic subunit type 3 (Homo sapiens) (Q8NEB9 whole entry): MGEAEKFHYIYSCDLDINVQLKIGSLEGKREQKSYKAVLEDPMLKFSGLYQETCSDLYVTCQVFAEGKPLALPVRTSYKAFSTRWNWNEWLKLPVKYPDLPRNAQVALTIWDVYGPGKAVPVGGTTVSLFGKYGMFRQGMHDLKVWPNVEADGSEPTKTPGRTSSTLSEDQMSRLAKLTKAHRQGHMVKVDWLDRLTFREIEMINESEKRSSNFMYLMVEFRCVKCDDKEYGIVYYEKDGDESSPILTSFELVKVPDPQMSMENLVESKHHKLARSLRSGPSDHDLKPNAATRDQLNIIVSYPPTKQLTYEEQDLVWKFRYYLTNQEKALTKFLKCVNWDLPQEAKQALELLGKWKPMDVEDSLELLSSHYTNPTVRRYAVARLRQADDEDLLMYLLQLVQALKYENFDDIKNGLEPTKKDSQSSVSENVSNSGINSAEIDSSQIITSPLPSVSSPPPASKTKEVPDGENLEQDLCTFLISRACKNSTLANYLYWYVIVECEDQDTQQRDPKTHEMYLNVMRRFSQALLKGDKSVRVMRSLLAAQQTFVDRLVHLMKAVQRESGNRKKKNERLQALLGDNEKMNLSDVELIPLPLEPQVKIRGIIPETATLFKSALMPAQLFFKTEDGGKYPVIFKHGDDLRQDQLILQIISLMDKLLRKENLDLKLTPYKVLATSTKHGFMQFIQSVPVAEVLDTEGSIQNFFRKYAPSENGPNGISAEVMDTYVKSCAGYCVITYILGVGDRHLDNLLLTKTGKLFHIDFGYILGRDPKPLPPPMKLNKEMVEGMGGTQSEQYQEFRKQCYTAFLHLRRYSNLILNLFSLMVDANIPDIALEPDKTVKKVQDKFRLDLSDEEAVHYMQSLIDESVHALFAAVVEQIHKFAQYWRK

Chain of Cyclin-dependent kinase 9 (Homo sapiens) (P50750 whole entry): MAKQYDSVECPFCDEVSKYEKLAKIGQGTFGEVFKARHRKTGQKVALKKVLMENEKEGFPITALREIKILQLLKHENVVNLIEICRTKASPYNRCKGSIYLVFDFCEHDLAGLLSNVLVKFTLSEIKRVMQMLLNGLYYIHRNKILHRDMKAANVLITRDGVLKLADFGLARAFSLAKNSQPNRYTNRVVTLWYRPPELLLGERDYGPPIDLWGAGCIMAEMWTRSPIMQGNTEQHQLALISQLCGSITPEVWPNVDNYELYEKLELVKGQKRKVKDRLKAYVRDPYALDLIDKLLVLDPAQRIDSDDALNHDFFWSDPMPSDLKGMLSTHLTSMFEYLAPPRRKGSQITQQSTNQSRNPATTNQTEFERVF
Chain of Serine/threonine-protein kinase 26 (Homo sapiens) (Q9P289 2-416 limits assumed): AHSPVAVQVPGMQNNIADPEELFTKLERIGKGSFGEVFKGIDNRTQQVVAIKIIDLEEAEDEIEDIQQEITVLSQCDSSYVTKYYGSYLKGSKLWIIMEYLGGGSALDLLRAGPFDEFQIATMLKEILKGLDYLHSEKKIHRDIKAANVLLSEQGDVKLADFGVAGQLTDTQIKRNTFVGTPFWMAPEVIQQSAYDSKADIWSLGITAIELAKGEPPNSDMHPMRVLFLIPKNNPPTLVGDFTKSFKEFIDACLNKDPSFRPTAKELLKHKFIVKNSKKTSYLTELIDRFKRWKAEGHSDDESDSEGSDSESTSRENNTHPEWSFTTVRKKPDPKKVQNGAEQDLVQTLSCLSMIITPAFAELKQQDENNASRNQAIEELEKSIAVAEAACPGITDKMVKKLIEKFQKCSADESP
Chain of Epidermal growth factor receptor (Homo sapiens) (P00533 whole entry): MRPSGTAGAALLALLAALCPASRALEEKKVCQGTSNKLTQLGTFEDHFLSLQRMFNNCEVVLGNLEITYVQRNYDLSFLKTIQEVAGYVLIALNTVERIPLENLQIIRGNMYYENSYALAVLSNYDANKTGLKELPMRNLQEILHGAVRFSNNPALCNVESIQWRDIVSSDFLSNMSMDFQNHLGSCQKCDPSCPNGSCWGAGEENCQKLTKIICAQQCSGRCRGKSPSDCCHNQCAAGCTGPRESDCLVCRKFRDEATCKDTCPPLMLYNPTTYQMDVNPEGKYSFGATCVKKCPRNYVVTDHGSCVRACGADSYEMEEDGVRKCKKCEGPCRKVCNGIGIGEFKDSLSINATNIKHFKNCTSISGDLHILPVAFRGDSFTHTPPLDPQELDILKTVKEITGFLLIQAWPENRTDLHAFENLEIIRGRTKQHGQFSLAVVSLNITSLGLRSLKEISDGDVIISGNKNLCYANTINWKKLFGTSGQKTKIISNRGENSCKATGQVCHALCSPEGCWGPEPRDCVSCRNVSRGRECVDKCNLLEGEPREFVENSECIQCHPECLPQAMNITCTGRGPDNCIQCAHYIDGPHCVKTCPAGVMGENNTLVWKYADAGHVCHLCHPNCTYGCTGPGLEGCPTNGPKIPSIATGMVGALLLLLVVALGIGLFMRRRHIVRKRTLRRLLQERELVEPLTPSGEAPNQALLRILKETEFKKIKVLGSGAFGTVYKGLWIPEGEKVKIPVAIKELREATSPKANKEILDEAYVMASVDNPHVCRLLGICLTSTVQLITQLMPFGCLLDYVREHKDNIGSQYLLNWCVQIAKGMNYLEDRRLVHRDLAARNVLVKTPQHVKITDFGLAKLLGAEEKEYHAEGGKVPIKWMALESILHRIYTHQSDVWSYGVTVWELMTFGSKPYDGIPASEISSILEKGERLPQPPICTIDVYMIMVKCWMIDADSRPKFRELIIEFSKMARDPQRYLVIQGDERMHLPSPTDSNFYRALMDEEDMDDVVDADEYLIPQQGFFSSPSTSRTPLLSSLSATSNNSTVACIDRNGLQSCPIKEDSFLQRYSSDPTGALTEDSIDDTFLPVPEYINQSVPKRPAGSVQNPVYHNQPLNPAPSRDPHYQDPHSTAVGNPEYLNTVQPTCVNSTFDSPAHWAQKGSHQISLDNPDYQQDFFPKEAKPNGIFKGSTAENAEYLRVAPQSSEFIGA
Chain of Dual specificity mitogen-activated protein kinase kinase 1 (Homo sapiens) (Q02750 whole entry): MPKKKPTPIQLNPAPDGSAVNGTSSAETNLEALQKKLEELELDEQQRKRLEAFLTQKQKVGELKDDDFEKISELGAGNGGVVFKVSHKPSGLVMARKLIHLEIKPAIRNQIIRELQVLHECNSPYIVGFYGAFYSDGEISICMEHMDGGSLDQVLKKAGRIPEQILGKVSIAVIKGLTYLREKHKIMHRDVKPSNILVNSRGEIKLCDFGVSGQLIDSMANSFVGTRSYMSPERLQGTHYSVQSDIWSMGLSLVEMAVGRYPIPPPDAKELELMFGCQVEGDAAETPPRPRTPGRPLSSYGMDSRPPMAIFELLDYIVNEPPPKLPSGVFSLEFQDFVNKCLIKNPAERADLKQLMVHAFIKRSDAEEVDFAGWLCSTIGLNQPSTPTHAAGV

Row | SMILES | inhibition [1] | inhibition [2] | inhibition [3] | inhibition [4] | inhibition [5] | inhibition [6] | inhibition [7] | inhibition [8]
1 | CCN1CCN(Cc2ccc(NC(=O)c3ccc(C)c(Oc4ccnc5[nH]ccc45)c3)cc2C(F)(F)F)CC1 | 31.4% | 19.2% | 0.7% | -0.4% | -5.6% | 14.9% | 19.1% | 33.3%
2 | CCN1CCN(Cc2ccc(NC(=O)c3ccc(C)c(/C=C/c4cnc5[nH]ccc5c4OC)c3)cc2C(F)(F)F)CC1 | 48.5% | 1.2% | -7.4% | 2.8% | 6.6% | 32.5% | -5.6% | 38.2%
